Laboratory results: ChEMBL document CHEMBL3822416, “Design, Synthesis, and Structure-Activity Relationship Study of Novel Indole-2-carboxamide Derivatives as Anti-inflammatory Agents for the Treatment of Sepsis” (J Med Chem, 2016)
The source made the active and inactive calls. No cut-off for these calls is given here.

Experiments:
RAW264.7 [1] = test: Inhibition of LPS-induced IL6 production in mouse RAW264.7 cells at 10 uM preincubated for 30 mins prior to LPS challenge measured after 24 hrs by ELISA; format: functional
In short: (§1)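 RAW 264.7 cells (ATCC) were grown in DMEM with 10% FBS and penicillin/streptomycin at 37 °C, 5% CO2. Cells were seeded at 400,000/well and incubated for 24 h, pretreated with compound for 30 min, then given 0.5 µg/mL LPS for 24 h. Medium TNF-α or IL-6 was measured by ELISA and normalized to total protein of viable cell pellets.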

RAW264.7 [2] = test: Inhibition of LPS-induced TNF-alpha production in mouse RAW264.7 cells at 10 uM preincubated for 30 mins prior to LPS challenge measured after 24 hrs by ELISA; format: functional; in short: as §1
RAW264.7 [3] = test: Inhibition of LPS-induced IL6 production in mouse RAW264.7 cells preincubated for 30 mins prior to LPS challenge measured after 24 hrs by ELISA; format: functional, cell-based; in short: as §1
RAW264.7 [4] = test: Inhibition of LPS-induced TNF-alpha production in mouse RAW264.7 cells preincubated for 30 mins prior to LPS challenge measured after 24 hrs by ELISA; format: functional, cell-based; in short: as §1
Mus musculus [5] = test: Downregulation of IL-6 mRNA level in lung of LPS-induced C57BL/6 mouse sepsis model at 10 mg/kg, iv administered 15 mins prior to LPS challenge measured after 6 hrs by RT-qPCR analysis; format: functional, organism-based
In short: (§2)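 Male C57BL/6 mice were given 10 mg/kg by tail-vein injection 15 min before 20 mg/kg LPS and killed after 6 h; lungs were harvested. RNA was extracted with TRIZOL and quantified by real-time quantitative PCR as relative mRNA amount.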

Mus musculus [6] = test: Downregulation of IL-33 mRNA level in lung of LPS-induced C57BL/6 mouse sepsis model at 10 mg/kg, iv administered 15 mins prior to LPS challenge measured after 6 hrs by RT-qPCR analysis; format: functional, organism-based; in short: as §2
Mus musculus [7] = test: Downregulation of IL-1beta mRNA level in lung of LPS-induced C57BL/6 mouse sepsis model at 10 mg/kg, iv administered 15 mins prior to LPS challenge measured after 6 hrs by RT-qPCR analysis; format: functional, organism-based; in short: as §2
Mus musculus [8] = test: Antiinflammatory activity in LPS-induced C57BL/6 mouse sepsis model assessed as decrease in pulmonary lobule structural changes at 10 mg/kg, iv administered 15 mins prior to LPS challenge measured after 6 hrs by hematoxylin and eosin staining; format: functional, organism-based
In short: (§3)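 Male C57BL/6 mice (18-22 g), randomized into groups. Compound at 10 mg/kg was given by tail-vein injection 15 min before LPS 20 mg/kg; controls received saline. Animals were sacrificed 6 h after LPS. Lung was fixed in 4% paraformaldehyde, paraffin-embedded, cut at 5 µm and H&E stained. A pathologist, blinded, scored alveolar congestion, hemorrhage, neutrophil infiltration and alveolar wall thickness/hyaline membrane.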

Mus musculus [9] = test: Decrease in MPO activity in C57BL/6 mouse lung at 10 mg/kg, iv after 6 hrs in presence of O-dianisidine dihydrochloride relative to control; format: ADME, organism-based; details: in vivo
In short: (§4)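 Mice were given 10 mg/kg iv 15 min before 20 mg/kg LPS or without LPS; saline served as control, and animals were killed 6 h later. Lung supernatants were incubated with 0.01% H2O2 and O-dianisidine dihydrochloride 0.167 mg/mL for 30 min, with absorbance change at 460 nm. One unit degrades 1 µmol peroxide/min at 37 °C; values are expressed as units/g lung.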

Mus musculus [10] = test: Antiinflammatory activity in LPS-induced C57BL/6 mouse sepsis model assessed as reduction in airspace inflammation in lung at 10 mg/kg, iv administered 15 mins prior to LPS challenge measured after 6 hrs by hematoxylin and eosin staining; format: functional, organism-based; in short: as §3
Mus musculus [11] = test: Antiinflammatory activity in LPS-induced C57BL/6 mouse sepsis model assessed as inhibition of macrophage infiltration in lung at 10 mg/kg, iv administered 15 mins prior to LPS challenge measured after 6 hrs by F4/80 and hematoxylin-staining based microscopy; format: functional, organism-based
In short: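 C57BL/6 males were dosed with 10 mg/kg iv (tail vein) 15 min before 20 mg/kg LPS and sacrificed 6 h later. Paraffin lung sections had antigen retrieval by pressure cooker in 10 mM citrate pH 6.5, then H2O2, 5% BSA block, anti-F4/80 overnight at 4 °C, HRP secondary, DAB and hematoxylin counterstain. The % F4/80-positive cells was counted in 10 random 200× fields per section.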

Mus musculus [12] = test: Downregulation of IL-12 mRNA level in lung of LPS-induced C57BL/6 mouse sepsis model at 10 mg/kg, iv administered 15 mins prior to LPS challenge measured after 6 hrs by RT-qPCR analysis; format: functional, organism-based; in short: as §2
Mus musculus [13] = test: Downregulation of COX2 mRNA level in lung of LPS-induced C57BL/6 mouse sepsis model at 10 mg/kg, iv administered 15 mins prior to LPS challenge measured after 6 hrs by RT-qPCR analysis; format: functional, organism-based; in short: as §2
Mus musculus [14] = test: Downregulation of TNF-alpha mRNA level in lung of LPS-induced C57BL/6 mouse sepsis model at 10 mg/kg, iv administered 15 mins prior to LPS challenge measured after 6 hrs by RT-qPCR analysis; format: functional, organism-based; in short: as §2
Mus musculus [15] = test: Antiinflammatory activity in LPS-induced C57BL/6 mouse sepsis model assessed as inhibition of neutrophils infiltration in lung by measuring MPO activity at 10 mg/kg, iv administered 15 mins prior to LPS challenge measured after 6 hrs in presence of O-dianisidine dihydrochloride relative to control; format: functional, organism-based; in short: as §4
[16] = Mus musculus, RAW264.7, read-out: IC50

Row | SMILES | inhibition at 10 µM (RAW264.7 [1]) [%] | inhibition at 10 µM (RAW264.7 [2]) [%] | also measured
1 | CCOc1ccc(NC(=O)c2cc3cc([N+](=O)[O-])ccc3[nH]2)cc1 | 41.1 | 33.8 | –
2 | CN1CCN(c2ccc(NC(=O)c3cc4cc(NC(=O)CCl)ccc4n3Cc3ccc(C(F)(F)F)cc3)cc2)CC1 | – | – | IC50 (RAW264.7 [3]; [16]): 2.99 µM; IC50 (RAW264.7 [4]; [16]): 6.03 µM
3 | COc1ccc2c(c1)c(CC(=O)O)c(C)n2C(=O)c1ccc(Cl)cc1 [INDOMETHACIN] | 53.6 | 24.1 | –
4 | COc1cc(COc2ccc(NC(=O)c3cc4cc([N+](=O)[O-])ccc4[nH]3)cc2Cl)cc(OC)c1 | 29 | 7.67 | –
5 | O=C(Nc1ccc(OCc2cccc(F)c2)c(Cl)c1)c1cc2cc([N+](=O)[O-])ccc2[nH]1 | – | – | inhibition (RAW264.7 [1]): inactive; inhibition (RAW264.7 [2]): inactive
6 | O=C(Nc1ccc(OCc2ccc(Cl)cc2)cc1)c1cc2cc([N+](=O)[O-])ccc2[nH]1 | 4.28 | – | inhibition (RAW264.7 [2]): inactive
7 | CN1CCN(c2ccc(NC(=O)c3cc4cc(NS(C)(=O)=O)ccc4n3Cc3ccc(C(F)(F)F)cc3)cc2)CC1 | – | – | IC50 (RAW264.7 [3]; [16]): 4.91 µM; IC50 (RAW264.7 [4]; [16]): 1.97 µM
8 | CCC(=O)Nc1ccc2c(c1)cc(C(=O)Nc1ccc(N3CCN(C)CC3)cc1)n2Cc1ccc(C(F)(F)F)cc1 | – | – | IC50 (RAW264.7 [3]; [16]): 3.33 µM; IC50 (RAW264.7 [4]; [16]): 4.1 µM
9 | CCCn1c(-c2c[nH]c3ncccc23)nc2ccc(N3CCN(C)CC3)nc21 | 69.5 | 67.3 | Activity (Mus musculus [5]): Active; Activity (Mus musculus [6]): Active; Activity (Mus musculus [7]): inactive; Activity (Mus musculus [8]): Active; Activity (Mus musculus [9]): Non-toxic; Activity (Mus musculus [10]): Active; inhibition (Mus musculus [11]): Active; Activity (Mus musculus [12]): Active; Activity (Mus musculus [13]): inactive; Activity (Mus musculus [14]): Active; inhibition (Mus musculus [15]): Active
10 | CN1CCN(c2ccc(NC(=O)c3cc4cc([N+](=O)[O-])ccc4n3Cc3ccc(Cl)cc3)cc2)CC1 | 97.2 | 67 | –
11 | O=C(NCCc1ccccc1)c1cc2cc([N+](=O)[O-])ccc2[nH]1 | 8.71 | 2.58 | –
12 | O=C(Nc1ccc(OCc2cccc(F)c2)cc1)c1cc2cc([N+](=O)[O-])ccc2[nH]1 | 4.42 | – | inhibition (RAW264.7 [2]): inactive
13 | CN1CCN(c2ccc(NC(=O)c3cc4cc([N+](=O)[O-])ccc4n3Cc3ccc(Br)cc3)cc2)CC1 | 93 | 31.1 | –
14 | Cc1ccc(COc2ccc(NC(=O)c3cc4cc([N+](=O)[O-])ccc4[nH]3)cc2)cc1 | 1.98 | – | inhibition (RAW264.7 [2]): inactive
15 | Cc1ccc(C)c(COc2ccc(NC(=O)c3cc4cc([N+](=O)[O-])ccc4[nH]3)cc2Cl)c1 | 24.9 | 2.89 | –
16 | CN1CCN(c2ccc(NC(=O)c3cc4cc([N+](=O)[O-])ccc4n3Cc3ccc(C(F)(F)F)cc3)cc2)CC1 | 98.7 | 75.1 | IC50 (RAW264.7 [3]; [16]): 5.09 µM; IC50 (RAW264.7 [4]; [16]): 2.74 µM
17 | CN1CCN(c2ccc(NC(=O)c3cc4cc([N+](=O)[O-])ccc4n3Cc3c(Cl)cccc3Cl)cc2)CC1 | 93.3 | 52.7 | –
18 | COc1cc(NC(=O)c2cc3cc([N+](=O)[O-])ccc3[nH]2)cc(OC)c1 | 31.3 | 17.2 | –
19 | CN1CCN(c2ccc(NC(=O)c3cc4cc([N+](=O)[O-])ccc4n3Cc3cccc(F)c3)cc2)CC1 | 86.4 | 22.8 | –

Row | SMILES | inhibition at 10 µM (RAW264.7 [1]) [%] | inhibition at 10 µM (RAW264.7 [2]) [%] | also measured
20 | COc1cccc(COc2ccc(NC(=O)c3cc4cc([N+](=O)[O-])ccc4[nH]3)cc2Cl)c1 | 21.9 | – | inhibition (RAW264.7 [2]): inactive
21 | O=C(Nc1ccc(OCc2ccc(C(F)(F)F)cc2)c(Cl)c1)c1cc2cc([N+](=O)[O-])ccc2[nH]1 | 29.2 | – | inhibition (RAW264.7 [2]): inactive
22 | COc1ccc(CCNC(=O)c2cc3cc([N+](=O)[O-])ccc3[nH]2)cc1 | 11.8 | 9.75 | –
23 | CN1CCN(c2ccc(NC(=O)c3cc4cc([N+](=O)[O-])ccc4n3C)cc2)CC1 | 87.2 | 16 | –
24 | COc1ccc(NC(=O)c2cc3cc([N+](=O)[O-])ccc3[nH]2)cc1 | 52.8 | 8.17 | –
25 | COc1cc(NC(=O)c2cc3cc([N+](=O)[O-])ccc3[nH]2)cc(OC)c1OC | 62.3 | 45.8 | –
26 | COc1ccc(COc2ccc(NC(=O)c3cc4cc([N+](=O)[O-])ccc4[nH]3)cc2Cl)cc1 | 24.8 | – | inhibition (RAW264.7 [2]): inactive
27 | CC(C)=CCOc1ccc(NC(=O)c2cc3cc([N+](=O)[O-])ccc3[nH]2)cc1 | 56.5 | 38.6 | –
28 | COc1ccc(Cn2c(C(=O)Nc3ccc(N4CCN(C)CC4)cc3)cc3cc([N+](=O)[O-])ccc32)cc1 | 64.3 | 41.4 | –
29 | CN1CCN(c2ccc(NC(=O)c3cc4cc(N)ccc4n3Cc3ccc(C(F)(F)F)cc3)cc2)CC1 | – | – | IC50 (RAW264.7 [3]; raw264.7): Not Active; IC50 (RAW264.7 [4]; raw264.7): Not Active
30 | O=C(Nc1ccc(N2CCOCC2)cc1)c1cc2cc([N+](=O)[O-])ccc2[nH]1 | 38 | 18 | –
31 | O=C(Nc1ccccc1)c1cc2cc([N+](=O)[O-])ccc2[nH]1 | 49.6 | 17.5 | –
32 | O=C(Nc1ccc(OCc2c(Cl)cccc2Cl)c(Cl)c1)c1cc2cc([N+](=O)[O-])ccc2[nH]1 | 29.8 | – | inhibition (RAW264.7 [2]): inactive
33 | C=CC(=O)Nc1ccc2c(c1)cc(C(=O)Nc1ccc(N3CCN(C)CC3)cc1)n2Cc1ccc(C(F)(F)F)cc1 | – | – | IC50 (RAW264.7 [3]; [16]): 6.28 µM; IC50 (RAW264.7 [4]; [16]): 1.05 µM
34 | O=C(Nc1ccc(OCc2cc(F)cc(F)c2)cc1)c1cc2cc([N+](=O)[O-])ccc2[nH]1 | 11.2 | – | inhibition (RAW264.7 [2]): inactive
35 | CN1CCN(c2ccc(NC(=O)c3cc4cc([N+](=O)[O-])ccc4[nH]3)cc2)CC1 | 91 | 62.5 | –
36 | C=CCn1c(C(=O)Nc2ccc(N3CCN(C)CC3)cc2)cc2cc([N+](=O)[O-])ccc21 | 58.2 | 12.7 | –
37 | Cc1cc2cc(NC(=O)c3cc4cc([N+](=O)[O-])ccc4[nH]3)ccc2[nH]1 | 37 | 7.53 | –
38 | O=C(Nc1ccc(OCc2ccccc2)c(Cl)c1)c1cc2cc([N+](=O)[O-])ccc2[nH]1 | 21.5 | – | inhibition (RAW264.7 [2]): inactive
